DENV2 CPE: inhibitors of DENV2 cytopathic effect; DENV2-infected cells, cytopathic effect rescue, plate reader; CPE inhibition, % at 9.99 µM; 350,000 tested, 1.7% active; AID 651640; in the data active = CPE inhibition above about 20%, passing the limit was not always enough; inconclusive = no clear call, values can overlap the other calls; tested in BHK-21 cells;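 note: 0% = median of neutral control wells and 100% = median of positive control wells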
E-selectin induc: E-selectin induction on HUVECs; HUVEC E-selectin immunofluorescence imaging; normalized: neutral wells 0, TNF-alpha wells 100; activation, % at 7.58 µM; 260,000 tested, 0.37% active;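 active = mean E-selectin-positive cell signal at least 10% of the positive control, reached in at least 60% of replicates, without over 20% cell loss; inconclusive = no rule given, readout overlaps actives, possibly toxicity-flagged; inactive = the rest, including those meeting only one limit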
Target sequence (P16581 whole entry, looked up): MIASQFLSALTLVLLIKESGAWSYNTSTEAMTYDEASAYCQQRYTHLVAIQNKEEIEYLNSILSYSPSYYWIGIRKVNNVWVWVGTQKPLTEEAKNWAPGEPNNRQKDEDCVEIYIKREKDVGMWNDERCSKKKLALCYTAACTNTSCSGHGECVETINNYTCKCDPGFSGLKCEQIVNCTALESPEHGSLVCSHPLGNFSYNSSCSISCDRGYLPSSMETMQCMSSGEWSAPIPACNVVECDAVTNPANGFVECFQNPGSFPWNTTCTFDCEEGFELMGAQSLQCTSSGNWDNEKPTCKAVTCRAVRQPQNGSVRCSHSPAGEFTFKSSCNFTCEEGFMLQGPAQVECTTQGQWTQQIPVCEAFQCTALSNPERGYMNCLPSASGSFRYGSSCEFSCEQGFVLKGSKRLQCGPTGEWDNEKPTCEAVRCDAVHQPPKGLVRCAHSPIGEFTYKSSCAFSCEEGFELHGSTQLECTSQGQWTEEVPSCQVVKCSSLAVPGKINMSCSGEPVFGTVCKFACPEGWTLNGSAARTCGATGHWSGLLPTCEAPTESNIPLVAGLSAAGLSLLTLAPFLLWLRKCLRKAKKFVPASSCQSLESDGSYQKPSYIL
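Assay system: HUVEC primary endothelial cells. Input: 3,000 HUVEC seeded per well. Doses: one compound dose added by pin transfer. Read-out basis: % PE-positive cells. Benchmarks: TNF-alpha high, DMSO low. Detection: immunofluorescence imaging. Buffer or medium: EGM-2, gelatin.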
SIRT5 inh: sirtuin-5 (human) deacylase inhibition; Purified SirT5, succinyl-peptide AMC, trypsin-coupled fluorescence; Q9NXA8; inhibition, % at 15 µM; AID 652115; 330,000 tested, 1.1% active; in the data active = inhibition above about 15%; inconclusive = no clear call, values can overlap the other calls
* marks the source's active call; other numbers are inactive results; ? = inconclusive; · = not tested or not shown; ! = a repeat was not active. The list is not random: actives were taken first. Their share in the collection is about 2.9%.

SMILES	DENV2 CPE	E-selectin induc	SIRT5 inh
CN(C)S(=O)(=O)c1ccc(C(=O)OCC(=O)c2ccc3c(c2)NC(=O)CO3)cc1	-3	-1	0
COc1ccc(CN2[C@@H](CC(=O)O)c3cc(C(F)(F)F)ccc3S2(=O)=O)cc1	-5	0	-2
CCCCC1(O)CC(C(F)(F)F)=NN1C(=O)COc1ccccc1 (stereo not drawn)	0	·	2
CCOc1ccc(NC(=O)COC(=O)Cc2ccsc2)cc1	-7	0	20*
COc1cccc(C(C)(O)c2nc(-c3ccc(S(C)(=O)=O)cc3)cs2)c1 (stereo not drawn)	-6	0	·
C[C@H](CO)N1C[C@H](C)[C@@H](CN(C)Cc2ccc3c(c2)OCO3)Oc2ccc(NC(=O)CCCCCC(=O)Nc3ccccc3N)cc2C1=O	28*	·	6
CCCC(=O)Nc1ccc2c(c1)C(=O)N(C)[C@@H]1CC[C@@H](CC(=O)NC3CCCC3)O[C@@H]1CO2	-3	0	-2
COc1ccc2cc(C3=CC(=O)CC(C)(C)C3=O)ccc2c1	-3	0	·
CC(C)NC(=O)Nc1cccc2c1O[C@H](CN(C)Cc1ccc(C(=O)Nc3ccccc3N)cc1)[C@H](C)CN([C@@H](C)CO)C2=O	21*	-2	-10
COc1ccccc1C(=O)NCCC(=O)Nc1ccncc1	-9	0	-1
COc1ccc(CN(C)C[C@H]2OCCCC[C@@H](C)Oc3ccc(NS(=O)(=O)c4ccccc4)cc3C(=O)N([C@@H](C)CO)C[C@H]2C)cc1	34*	0	-5
CC(Oc1ccc(F)cc1)C(=O)Nc1nc(-c2ccccn2)cs1 (stereo not drawn)	2	0	0
C[C@@H]1CN([C@@H](C)CO)S(=O)(=O)c2ccc(C#Cc3ccccc3F)cc2O[C@H]1CN(C)C(=O)Cc1ccccc1	-4	0	2
O=C(O)C[C@H]1C=C[C@@H](NC(=O)CCN2CCCCC2)[C@@H](CO)O1	97*	0	-7
C[C@@H]1CCCCO[C@H](CN(C)S(=O)(=O)c2ccc(Cl)cc2)[C@@H](C)CN([C@H](C)CO)C(=O)c2cc(NC(=O)Nc3ccc(F)cc3)ccc2O1	8	·	16*
CCCNC(=O)Nc1ccc2c(c1)OC[C@H](C)N(S(C)(=O)=O)C[C@@H](C)[C@@H](OC)CN(C)C2=O	2	0	15*
O=C(O)c1ccc(CNS(=O)(=O)c2ccc(Oc3ccccc3Cl)cc2)cc1	-2	0	-6
COc1ccc(-c2ccc([C@H]3[C@@H](CO)N4CCCCN(CC5CCOCC5)C[C@@H]34)cc2)cc1	24*	0	-4
CCCCNc1nc2sc3c(c2c(=O)n1-c1cccc(Cl)c1)CCN(C)C3	-3	·	-7
CC(=O)N1[C@@H]2Cn3c(ccc(-c4ccccc4)c3=O)[C@H]1[C@@H](C(=O)NC1Cc3ccccc3C1)[C@@H]2CO	·	0	-1
CC(=O)c1cn(C2OC(CO)C3OC(C)(C)OC32)c(=O)n(C)c1=O (stereo not drawn)	4	·	-1
O=C(C[C@H]1CC[C@H]2[C@@H](COC[C@H](O)CN2C(=O)c2cccnc2)O1)NCc1ccc(-c2ccccc2)cc1	22*	0	-1
Clc1ccc(CN2CCC(Cc3ccccc3)CC2)cc1	-2	0	-1
COc1ccc(-c2c(C)nn3c(N4CCN(Cc5ccccc5)CC4)cc(C)nc23)cc1OC	-7	0	·
O=C(NNc1ccccc1[N+](=O)[O-])Nc1ccccc1	15	·	-2
SMILES	DENV2 CPE	E-selectin induc	SIRT5 inh
O=C(C[C@H]1CC[C@H]2[C@@H](COC[C@H](O)CN2C(=O)Nc2ccc(Cl)c(Cl)c2)O1)NCc1ccc(Cl)c(Cl)c1	-20	0	3
CC(C)CCCN1CCN=C1Nc1ccccc1	27*	0	-5
O=C(C[C@@H]1CC[C@H]2[C@@H](COC[C@@H](O)CN2C(=O)c2ccccc2)O1)Nc1ccc(-c2ccccc2)cc1	48*	1	3
CNC[C@@H]1Oc2ccc(NS(=O)(=O)c3ccc(Cl)cc3)cc2C(=O)N([C@H](C)CO)C[C@@H]1C	39*!	0	-4
COCCNC(=O)C1(C)CCCN(C(=O)c2ccccc2F)C1 (stereo not drawn)	-3	0	-1
C/C(CC(=O)Nc1ccc2c(c1)OCCO2)=N\NC(=O)COc1ccc(Cl)c(C)c1	6	·	2
COc1ccc(C#Cc2ccc([C@@H]3[C@H](CO)N4CCCCN(S(=O)(=O)c5ccccc5)C[C@@H]34)cc2)cc1	-31	-1	-3
COc1ccc(NC(=O)Nc2ccc3c(c2)CC(=O)N([C@H](C)CO)C[C@@H](C)[C@H](CN(C)S(=O)(=O)c2ccc(C)cc2)O3)cc1	34*	1	11
O=C(COC(=O)CCc1nc2ccccc2c(=O)[nH]1)NC(c1ccccc1)c1ccccc1	2	-1	-5
O=C(c1ccccc1)N1CC[C@H]2[C@H](CO)Nc3ccc(C#Cc4cccc(F)c4)cc3[C@H]21	64*	0	·
CC(C)CC#Cc1ccc([C@@H]2[C@H]3CN(C(=O)Nc4ccccc4)CCCCN3[C@H]2CO)cc1	33*	0	16*
O=C(c1cccc(F)c1)N1CCCCN2[C@H](C1)[C@@H](c1ccc(-c3ccncc3)cc1)[C@@H]2CO	9	1	0
CN(C)C(=O)c1ccc(-c2ccccc2[C@@H]2[C@H](C#N)N(C(=O)C3CCC3)[C@H]2CO)cc1	2	0	1
CC(C)NC(=O)N(C)C[C@H]1Oc2ncc(C#CCc3ccccc3)cc2C(=O)N([C@@H](C)CO)C[C@@H]1C	6	0	16*
COc1ccccc1CN1CCNC(=O)C1CC(=O)NCC1CCOCC1 (stereo not drawn)	-4	·	2
CCOC(=O)[C@]12CCCC=C1N(CCC1=CCCCC1)C(=O)[C@H](CC(=O)NCCc1ccccc1OC)C2	20	0	1
Cc1ccc(C2SCC(C(=O)O)N2C(=O)c2ccc(F)cc2)cc1 (stereo not drawn)	·	-1	·
O=C1CC(=Nc2ccc([N+](=O)[O-])cc2)NN1c1c(Cl)cc(Cl)cc1Cl	-11	0	17*
C/C(=N\NC(=S)NCc1ccccc1)c1ccccc1	0	·	-3
O=C(O)CC(CNC(=O)C1CCCN1C(=O)OCc1ccccc1)c1ccccc1 (stereo not drawn)	2	0	-1
O=C(Nc1ccccc1)/C(=C\c1ccccc1)NC(=O)c1ccco1	6	0	-1
CCCc1cc(CNC(=O)C2CCC(=O)N(CCc3cccc(F)c3)C2)on1 (stereo not drawn)	55*	·	-3
O=C(COc1ccc2ccccc2c1)NCC1CCCO1 (stereo not drawn)	-3	·	1
CSc1ccccc1C(=O)OCC(=O)NC1CC1	?	0	·
COc1ccc(S(=O)(=O)N(C)C[C@H]2Oc3ccc(N(C)C)cc3CC(=O)N([C@H](C)CO)C[C@H]2C)cc1	-15	0	-4
Cc1ccc(-c2ccc([C@H]3[C@H]4CN(C)CCCCN4[C@H]3CO)cc2)cc1	5	0	-1
COc1ccccc1-n1c(SCC(=O)O)nc2c(sc(=S)n2-c2ccc(Cl)c(C)c2)c1=O	-5	0	4
COc1ccc(CNC(=O)[C@@H](NC(=O)C2CCN(S(=O)(=O)c3ccccc3)CC2)C(C)C)cc1	7	5	-1
